{
  "source": "ChEMBL document CHEMBL3232963",
  "about": "“Discovery of a potent and selective α3β4 nicotinic acetylcholine receptor antagonist from an α-conotoxin synthetic combinatorial library” (J Med Chem, 2014)",
  "key": {"[1]": {"biological_target": "T1, Neuronal acetylcholine receptor; alpha3/beta4 (Rattus norvegicus, UniProt P04757+P12392)", "T1 sequence (P04757 whole entry, the tested form may be a part)": "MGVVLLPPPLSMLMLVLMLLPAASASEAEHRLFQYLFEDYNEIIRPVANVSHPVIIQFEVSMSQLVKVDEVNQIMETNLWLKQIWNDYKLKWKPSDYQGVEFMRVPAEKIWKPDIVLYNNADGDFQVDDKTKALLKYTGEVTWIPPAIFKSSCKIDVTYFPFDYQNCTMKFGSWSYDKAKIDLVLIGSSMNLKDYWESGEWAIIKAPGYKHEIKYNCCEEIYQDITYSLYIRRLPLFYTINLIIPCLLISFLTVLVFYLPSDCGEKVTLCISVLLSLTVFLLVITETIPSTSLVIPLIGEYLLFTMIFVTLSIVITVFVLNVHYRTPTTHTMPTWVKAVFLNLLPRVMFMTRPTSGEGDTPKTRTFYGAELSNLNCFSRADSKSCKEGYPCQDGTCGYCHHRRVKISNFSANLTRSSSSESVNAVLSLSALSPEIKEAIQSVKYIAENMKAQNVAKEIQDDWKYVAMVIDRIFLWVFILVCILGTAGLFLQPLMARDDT", "T1 sequence (P12392 whole entry, the tested form may be a part)": "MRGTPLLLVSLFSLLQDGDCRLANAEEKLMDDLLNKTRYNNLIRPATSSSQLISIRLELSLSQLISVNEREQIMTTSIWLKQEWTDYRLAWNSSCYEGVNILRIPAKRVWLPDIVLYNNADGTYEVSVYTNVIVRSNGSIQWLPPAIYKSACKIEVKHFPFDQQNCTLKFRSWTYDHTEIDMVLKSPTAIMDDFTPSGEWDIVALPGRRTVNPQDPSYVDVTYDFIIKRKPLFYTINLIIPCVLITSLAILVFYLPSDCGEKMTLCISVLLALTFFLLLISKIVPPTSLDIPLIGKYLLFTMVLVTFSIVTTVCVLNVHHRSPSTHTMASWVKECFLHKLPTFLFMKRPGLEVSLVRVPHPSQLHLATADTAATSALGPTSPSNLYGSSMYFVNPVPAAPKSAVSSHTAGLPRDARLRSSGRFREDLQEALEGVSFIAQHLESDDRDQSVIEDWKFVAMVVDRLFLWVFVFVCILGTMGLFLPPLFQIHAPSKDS", "experiment": "Inhibition of rat alpha3beta4 nAChR expressed in Xenopus laevis oocytes by voltage clamp technique", "format": "cell-based", "summary_of_the_method": "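Oocytes expressing α3 chimera/β4 nAChR, voltage-clamped at ~22 °C. Concentrations below 1 μM perfused, with 1 s ACh pulses every 1 min; 1 μM and above given as a 5 min static bath. Lowest concentration tested 10 nM. IC50 from a concentration–response curve with top and bottom fixed at 100 and 0; n = 3–5 oocytes per concentration.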"}, "[2]": {"biological_target": "Neuronal acetylcholine receptor; alpha3/beta4 (Homo sapiens, UniProt P30926+P32297)", "sequence (P30926 whole entry)": "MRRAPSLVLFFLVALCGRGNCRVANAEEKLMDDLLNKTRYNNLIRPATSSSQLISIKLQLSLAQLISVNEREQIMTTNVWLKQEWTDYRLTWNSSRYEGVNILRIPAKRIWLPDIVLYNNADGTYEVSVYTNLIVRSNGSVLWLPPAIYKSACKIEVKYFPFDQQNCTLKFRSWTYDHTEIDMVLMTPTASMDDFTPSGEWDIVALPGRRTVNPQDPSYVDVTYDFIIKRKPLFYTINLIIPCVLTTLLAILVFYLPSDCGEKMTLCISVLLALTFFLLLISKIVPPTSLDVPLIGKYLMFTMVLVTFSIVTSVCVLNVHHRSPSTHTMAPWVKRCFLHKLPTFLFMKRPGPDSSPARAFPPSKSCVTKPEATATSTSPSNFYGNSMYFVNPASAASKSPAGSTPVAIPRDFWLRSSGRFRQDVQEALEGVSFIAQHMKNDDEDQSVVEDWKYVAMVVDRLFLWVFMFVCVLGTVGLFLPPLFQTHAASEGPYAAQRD", "sequence (P32297 whole entry)": "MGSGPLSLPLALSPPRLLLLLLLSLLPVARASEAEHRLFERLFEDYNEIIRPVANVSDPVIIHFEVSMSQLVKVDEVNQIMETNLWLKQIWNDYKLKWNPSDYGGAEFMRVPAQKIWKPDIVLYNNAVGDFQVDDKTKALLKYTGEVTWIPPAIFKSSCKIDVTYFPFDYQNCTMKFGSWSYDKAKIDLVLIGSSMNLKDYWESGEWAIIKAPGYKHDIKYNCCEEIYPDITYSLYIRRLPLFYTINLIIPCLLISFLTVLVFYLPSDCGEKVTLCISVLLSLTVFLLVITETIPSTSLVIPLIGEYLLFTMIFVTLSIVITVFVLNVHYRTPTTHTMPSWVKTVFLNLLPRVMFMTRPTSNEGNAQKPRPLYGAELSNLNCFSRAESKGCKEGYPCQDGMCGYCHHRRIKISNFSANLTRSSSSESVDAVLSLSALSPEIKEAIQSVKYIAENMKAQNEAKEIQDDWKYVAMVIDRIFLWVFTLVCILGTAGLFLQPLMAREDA", "experiment": "Antagonist activity at alpha3beta4 nAChR (unknown origin)", "format": "protein-complex assay", "summary_of_the_method": "(§1)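 Stably transfected HEK293 lines (KXα3β4R2, KXα3β2R2, KXα4β2R2; rat subunits) grown in DMEM/10% FBS with G-418, plated 24 h before assay. Cells washed with HBSS, peptide added, then membrane potential blue dye, 30 min at 37 °C. Fluorescence (ex 565/em 530 nm) read up to 60 s after epibatidine to 0.1 μM. IC50 from maximal responses across concentrations; n = 4.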"}, "[3]": {"biological_target": "T1, Neuronal acetylcholine receptor; alpha3/beta4", "experiment": "Displacement of [3H]epibatadine from rat alpha3beta4 nAChR expressed in HEK293 cells after 2 hrs by betaplate counting analysis", "format": "cell-based", "summary_of_the_method": "(§2)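 Membranes from HEK293 cells stably expressing α3β4 or α4β2 nAChR, homogenised in 50 mM Tris pH 7.4 and washed by centrifugation. Incubated 2 h at room temperature with peptide and 0.31 nM [3H]epibatidine; filtered on PEI-soaked glass fibre, counted. Nonspecific binding with 0.1 μM unlabeled epibatidine. Ki by Cheng–Prusoff from IC50.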"}, "[4]": {"biological_target": "Neuronal acetylcholine receptor; alpha3/beta4 (Rattus norvegicus) (UniProt P04757+P12392)", "experiment": "Antagonist activity at rat alpha3beta4 nAChR expressed in HEK293 cells assessed as inhibition of epibatadine-induced effect at 10 uM after 30 mins by fluorescent membrane potential assay relative to mecamylamine", "format": "cell-based", "summary_of_the_method": "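Rat α3β4 nAChR stably expressed in HEK293 cells; crude, SPE-desalted individual peptides tested at 10 μM in HBSS with membrane potential blue dye, 30 min at 37 °C. Fluorescence change read after epibatidine (0.1 μM). Percent inhibition set against 10 μM mecamylamine taken as 100%.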"}, "[5]": {"biological_target": "T1, Neuronal acetylcholine receptor; alpha3/beta4", "experiment": "Antagonist activity at rat alpha3beta4 nAChR expressed in HEK293 cells assessed as inhibition of epibatadine-induced effect after 30 mins by fluorescent membrane potential assay", "format": "cell-based", "summary_of_the_method": "as §1"}, "[6]": {"biological_target": "Neuronal acetylcholine receptor; alpha3/beta2 (Rattus norvegicus, UniProt P04757+P12390)", "sequence (P04757 whole entry)": "as the sequence (P04757 whole entry, the tested form may be a part) above", "sequence (P12390 whole entry)": "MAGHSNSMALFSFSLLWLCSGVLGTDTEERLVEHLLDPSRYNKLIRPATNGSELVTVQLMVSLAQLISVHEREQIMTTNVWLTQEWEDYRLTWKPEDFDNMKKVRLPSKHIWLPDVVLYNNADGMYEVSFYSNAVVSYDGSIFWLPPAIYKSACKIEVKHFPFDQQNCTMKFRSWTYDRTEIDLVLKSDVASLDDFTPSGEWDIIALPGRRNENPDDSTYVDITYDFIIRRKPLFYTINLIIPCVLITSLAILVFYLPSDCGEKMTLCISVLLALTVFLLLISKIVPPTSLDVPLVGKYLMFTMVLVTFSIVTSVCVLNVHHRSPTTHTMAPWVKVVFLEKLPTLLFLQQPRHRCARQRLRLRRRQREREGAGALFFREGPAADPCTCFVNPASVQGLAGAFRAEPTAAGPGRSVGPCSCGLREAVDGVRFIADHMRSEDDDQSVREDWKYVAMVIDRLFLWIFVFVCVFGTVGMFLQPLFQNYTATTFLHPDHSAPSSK", "experiment": "Antagonist activity at rat alpha3beta2 nAChR expressed in HEK293 cells assessed as inhibition of epibatadine-induced effect after 30 mins by fluorescent membrane potential assay", "format": "cell-based", "summary_of_the_method": "as §1"}, "[7]": {"biological_target": "Neuronal acetylcholine receptor; alpha4/beta2 (Rattus norvegicus, UniProt P09483+P12390)", "sequence (P09483 whole entry)": "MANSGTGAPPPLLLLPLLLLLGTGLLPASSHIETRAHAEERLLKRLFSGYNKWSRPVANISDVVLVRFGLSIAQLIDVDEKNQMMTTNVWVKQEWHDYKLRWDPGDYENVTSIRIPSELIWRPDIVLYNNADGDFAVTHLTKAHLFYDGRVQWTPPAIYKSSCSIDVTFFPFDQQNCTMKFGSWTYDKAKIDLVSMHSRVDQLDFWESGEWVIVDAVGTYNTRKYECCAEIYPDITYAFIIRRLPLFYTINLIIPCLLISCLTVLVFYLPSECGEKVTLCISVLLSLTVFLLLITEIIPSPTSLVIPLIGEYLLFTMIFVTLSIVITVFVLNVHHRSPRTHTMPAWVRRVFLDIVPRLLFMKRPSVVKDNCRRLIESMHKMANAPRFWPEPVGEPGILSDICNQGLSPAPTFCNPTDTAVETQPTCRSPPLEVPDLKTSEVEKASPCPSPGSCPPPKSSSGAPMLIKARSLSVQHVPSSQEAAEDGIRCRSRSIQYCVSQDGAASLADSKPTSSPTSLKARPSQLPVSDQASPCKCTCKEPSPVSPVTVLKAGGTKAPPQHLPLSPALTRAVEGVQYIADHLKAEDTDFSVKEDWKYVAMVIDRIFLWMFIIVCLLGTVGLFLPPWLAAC", "sequence (P12390 whole entry)": "as the sequence (P12390 whole entry) above", "experiment": "Antagonist activity at rat alpha4beta2 nAChR expressed in HEK293 cells assessed as inhibition of epibatadine-induced effect after 30 mins by fluorescent membrane potential assay", "format": "cell-based", "summary_of_the_method": "as §1"}, "[8]": {"biological_target": "Neuronal acetylcholine receptor; alpha4/beta2 (Rattus norvegicus) (UniProt P09483+P12390)", "experiment": "Displacement of [3H]epibatadine from rat alpha4beta2 nAChR expressed in HEK293 cells up to 10 uM after 2 hrs by betaplate counting analysis", "format": "cell-based", "summary_of_the_method": "as §2"}, "[9]": {"tested_on": "HEK293", "experiment": "Selectivity ratio of IC50 for rat alpha3beta4 nAChR expressed in HEK293 cells to IC50 for rat alpha3beta2 nAChR expressed in HEK293 cells", "format": "cell-based"}},
  "note": "Activity calls are given as the source filed them. The calls are words filed in the database; no cut-off is given here. Bridge positions count the residues as written; N and C are the ends. Peptide text beside a SMILES is read from it.",
  "data": [
    {"molecule": "C[C@@H]1NC(=O)[C@H](Cc2ccccc2)NC(=O)[C@@H]2CSSC[C@H](NC(=O)CN)C(=O)N[C@@H](CSSC[C@@H](C(=O)O)NC(=O)[C@H](CC(=O)O)NC(=O)[C@@H]3CCCN3C(=O)[C@H](CC(N)=O)NC(=O)[C@H]([C@@H](C)O)NC1=O)C(=O)N[C@@H](CO)C(=O)N[C@@H](Cc1ccc(O)cc1)C(=O)N1CCC[C@H]1C(=O)N1CCC[C@H]1C(=O)N2", "values": [
      {"measurement": "IC50", "setting": "[1]", "value": 770, "unit": "nM"}
    ]},
    {"molecule": "CC(C)C[C@@H]1NC(=O)[C@H](CCC(=O)O)NC(=O)[C@@H]2CCCN2C(=O)[C@H](Cc2cnc[nH]2)NC(=O)[C@H](CC(N)=O)NC(=O)[C@H](C(C)C)NC(=O)[C@H](CO)NC(=O)[C@@H]2CSSC[C@H](NC(=O)CN)C(=O)N[C@@H](CSSC[C@@H](C(=O)O)NC1=O)C(=O)N[C@@H](CO)C(=O)N[C@@H](Cc1cnc[nH]1)C(=O)N1CCC[C@H]1C(=O)N[C@@H](C)C(=O)N2", "note": "(H-GCCSHPACSVNHPELC-OH; disulfide 2-8, 3-16)", "values": [
      {"measurement": "IC50", "setting": "[1]", "value": 480, "unit": "nM"}
    ]},
    {"molecule": "CC[C@H](C)[C@@H]1NC(=O)[C@H](Cc2cnc[nH]2)NC(=O)[C@@H]2CCCN2C(=O)[C@H](CC(N)=O)NC(=O)[C@H](CC(N)=O)NC(=O)[C@H](C(C)C)NC(=O)[C@H](CC(N)=O)NC(=O)[C@@H]2CSSC[C@H](NC(=O)CN)C(=O)N[C@@H](CSSC[C@@H](C(=O)O)NC1=O)C(=O)N[C@@H](CO)C(=O)N[C@@H](Cc1cnc[nH]1)C(=O)N1CCC[C@H]1C(=O)N[C@@H](C)C(=O)N2", "note": "(H-GCCSHPACNVNNPHIC-OH; disulfide 2-8, 3-16)", "values": [
      {"measurement": "IC50", "setting": "[2]", "value": 97, "unit": "nM"}
    ]},
    {"molecule": "CC(C)C[C@@H]1NC(=O)[C@H](C(C)C)NC(=O)[C@H](C)NC(=O)[C@@H]2CSSC[C@H](NC(=O)CN)C(=O)N[C@@H](CSSC[C@@H](C(=O)O)NC(=O)[C@H](Cc3ccc(O)cc3)NC1=O)C(=O)N[C@@H](CO)C(=O)N[C@@H]([C@H](C)O)C(=O)N1CCC[C@H]1C(=O)N1CCC[C@H]1C(=O)N2", "values": [
      {"measurement": "Ki", "setting": "[3]", "value": 851, "unit": "nM"},
      {"measurement": "IC50", "setting": "[1]", "value": 27.7, "unit": "nM"},
      {"measurement": "inhibition", "setting": "[4]", "value": 94.4, "unit": "%"},
      {"measurement": "IC50", "setting": "[5]", "value": 265, "unit": "nM"},
      {"measurement": "IC50", "setting": "[6]", "value": 26, "unit": "nM"},
      {"measurement": "IC50", "setting": "[7]", "value": "> 10000", "unit": "nM"},
      {"measurement": "Activity", "setting": "[8]", "value": "inactive"},
      {"measurement": "Ratio IC50", "setting": "[9]", "value": 10}
    ]}
  ]
}
